Experimental data reported in ChEMBL document CHEMBL1136894, “New antituberculotics originated from salicylanilides with promising in vitro activity against atypical mycobacterial strains” (Bioorg Med Chem, 2009).
Converted amounts (≈) assume the structure as drawn.

Key:
Mycobacterium kansasii [1] = assay: Antimycobacterial activity against Mycobacterium kansasii CNCTC My 235/80 after 14 days; assay type: functional; conditions: CNCTC My 235/80, 336 h
Outline: (§1)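 Compounds were added as DMSO solutions to Sula semisynthetic medium at 250, 125, 62, 32, 16, 8, 4, 2 and 1 µmol/L. Two M. kansasii strains were used: CNCTC My 235/80 and clinical isolate 6509/96, each with strain dilution 10^-4. Incubation was at 37 °C, and MIC was read at 7, 14 and 21 days.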

Mycobacterium kansasii [2] = assay: Antimycobacterial activity against Mycobacterium kansasii CNCTC My 235/80 after 7 days; assay type: functional; conditions: CNCTC My 235/80, 168 h; outline: as §1
Mycobacterium kansasii [3] = assay: Antimycobacterial activity against Mycobacterium kansasii isolate 6509/96 after 7 days; assay type: functional; conditions: isolate 6509/96, 168 h; outline: as §1
Mycobacterium kansasii [4] = assay: Antimycobacterial activity against Mycobacterium kansasii CNCTC My 235/80 after 21 days; assay type: functional; conditions: CNCTC My 235/80, 504 h; outline: as §1
Mycobacterium kansasii [5] = assay: Antimycobacterial activity against Mycobacterium kansasii isolate 6509/96 after 21 days; assay type: functional; conditions: isolate 6509/96, 504 h; outline: as §1
Mycobacterium kansasii [6] = assay: Antimycobacterial activity against Mycobacterium kansasii isolate 6509/96 after 14 days; assay type: functional; conditions: isolate 6509/96, 336 h; outline: as §1
[7] = test system: Mycobacterium tuberculosis; assay: Antimycobacterial activity against Mycobacterium tuberculosis CNCTC My 331/88 after 21 days; assay type: functional; conditions: CNCTC My 331/88, 504 h
Outline: (§2)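 Broth dilution in Sula semisynthetic medium, compounds added as DMSO solutions at 250, 125, 62, 32, 16, 8, 4, 2 and 1. Strains came from the Czech National Collection of Type Cultures; the M. tuberculosis inoculum was diluted 10^-3. Cultures were incubated at 37 °C, and MIC was read after 7, 14 and 21 days.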

[8] = test system: Mycobacterium tuberculosis; assay: Antimycobacterial activity against Mycobacterium tuberculosis CNCTC My 331/88 after 14 days; assay type: functional; conditions: CNCTC My 331/88, 336 h; outline: as §2
Mycobacterium avium [9] = assay: Antimycobacterial activity against Mycobacterium avium CNCTC My 330/88 after 14 days; assay type: functional; conditions: CNCTC My 330/88, 336 h; outline: as §2
Mycobacterium avium [10] = assay: Antimycobacterial activity against Mycobacterium avium CNCTC My 330/88 after 21 days; assay type: functional; conditions: CNCTC My 330/88, 504 h; outline: as §2
[11] = Lipophilicity, log K by HPLC; assay type: physicochemical
Outline: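 Capacity factors k were measured by RP-HPLC and log k was calculated from them.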

| Compound | MIC (Mycobacterium kansasii [1]) [µM] | MIC (Mycobacterium kansasii [2]) [µM] | MIC (Mycobacterium kansasii [3]) [µM] | MIC (Mycobacterium kansasii [4]) [µM] | MIC (Mycobacterium kansasii [5]) [µM] | MIC (Mycobacterium kansasii [6]) [µM] | MIC [7] [µM] | MIC [8] [µM] | MIC (Mycobacterium avium [9]) [µM] | MIC (Mycobacterium avium [10]) [µM] | log K [11] |
| --- | --- | --- | --- | --- | --- | --- | --- | --- | --- | --- | --- |
| CC(C)[C@H](NC(=O)OCc1ccccc1)C(=O)Oc1ccc(Cl)cc1C(=O)Nc1cccc(Cl)c1 | 16 (≈ 8.25 µg/mL) | 8 (≈ 4.12 µg/mL) | 8 (≈ 4.12 µg/mL) | 16 (≈ 8.25 µg/mL) | 16 (≈ 8.25 µg/mL) | 16 (≈ 8.25 µg/mL) | 4 (≈ 2.06 µg/mL) | 4 (≈ 2.06 µg/mL) | 16 (≈ 8.25 µg/mL) | 16 (≈ 8.25 µg/mL) | 0.8972 |
| C[C@@H](NC(=O)OCc1ccccc1)C(=O)Oc1ccc(Cl)cc1C(=O)Nc1cccc(Cl)c1 | 16 (≈ 7.8 µg/mL) | 16 (≈ 7.8 µg/mL) | 8 (≈ 3.9 µg/mL) | 16 (≈ 7.8 µg/mL) | 16 (≈ 7.8 µg/mL) | 16 (≈ 7.8 µg/mL) | 8 (≈ 3.9 µg/mL) | 8 (≈ 3.9 µg/mL) | 32 (≈ 15.6 µg/mL) | 32 (≈ 15.6 µg/mL) | 0.699 |
| C[C@@H](NC(=O)OCc1ccccc1)C(=O)Oc1ccc(Cl)cc1C(=O)Nc1ccc(Br)cc1 | 8 (≈ 4.25 µg/mL) | 4 (≈ 2.13 µg/mL) | 8 (≈ 4.25 µg/mL) | 8 (≈ 4.25 µg/mL) | 16 (≈ 8.51 µg/mL) | 16 (≈ 8.51 µg/mL) | 4 (≈ 2.13 µg/mL) | 2 (≈ 1.06 µg/mL) | 16 (≈ 8.51 µg/mL) | 16 (≈ 8.51 µg/mL) | 0.7527 |
| O=C(N[C@@H](Cc1ccccc1)C(=O)Oc1ccc(Cl)cc1C(=O)Nc1ccc(Cl)cc1)OCc1ccccc1 | 16 (≈ 9.01 µg/mL) | 8 (≈ 4.51 µg/mL) | 8 (≈ 4.51 µg/mL) | 16 (≈ 9.01 µg/mL) | 16 (≈ 9.01 µg/mL) | 16 (≈ 9.01 µg/mL) | 4 (≈ 2.25 µg/mL) | 4 (≈ 2.25 µg/mL) | 16 (≈ 9.01 µg/mL) | 16 (≈ 9.01 µg/mL) | 1.0971 |
| O=C(N[C@H](Cc1ccccc1)C(=O)Oc1ccc(Cl)cc1C(=O)Nc1ccc(Cl)cc1)OCc1ccccc1 | 8 (≈ 4.51 µg/mL) | 8 (≈ 4.51 µg/mL) | 8 (≈ 4.51 µg/mL) | 8 (≈ 4.51 µg/mL) | 16 (≈ 9.01 µg/mL) | 8 (≈ 4.51 µg/mL) | 4 (≈ 2.25 µg/mL) | 4 (≈ 2.25 µg/mL) | 16 (≈ 9.01 µg/mL) | 16 (≈ 9.01 µg/mL) | 1.0678 |
| CC(C)[C@H](NC(=O)OCc1ccccc1)C(=O)Oc1ccc(Cl)cc1C(=O)Nc1ccc(Cl)c(Cl)c1 | 4 (≈ 2.2 µg/mL) | 4 (≈ 2.2 µg/mL) | 8 (≈ 4.4 µg/mL) | 8 (≈ 4.4 µg/mL) | 8 (≈ 4.4 µg/mL) | 8 (≈ 4.4 µg/mL) | 4 (≈ 2.2 µg/mL) | 2 (≈ 1.1 µg/mL) | 16 (≈ 8.8 µg/mL) | 32 (≈ 17.6 µg/mL) | 1.1567 |
| C[C@@H](NC(=O)OCc1ccccc1)C(=O)Oc1cc(Cl)ccc1C(=O)Nc1ccc(Cl)cc1 | 8 (≈ 3.9 µg/mL) | 8 (≈ 3.9 µg/mL) | 4 (≈ 1.95 µg/mL) | 8 (≈ 3.9 µg/mL) | 16 (≈ 7.8 µg/mL) | 8 (≈ 3.9 µg/mL) | 8 (≈ 3.9 µg/mL) | 4 (≈ 1.95 µg/mL) | 16 (≈ 7.8 µg/mL) | 16 (≈ 7.8 µg/mL) | 0.6334 |
| CC(C)[C@@H](NC(=O)OCc1ccccc1)C(=O)Oc1ccc(Cl)cc1C(=O)Nc1ccc(Cl)cc1 | 8 (≈ 4.12 µg/mL) | 8 (≈ 4.12 µg/mL) | 8 (≈ 4.12 µg/mL) | 16 (≈ 8.25 µg/mL) | 16 (≈ 8.25 µg/mL) | 8 (≈ 4.12 µg/mL) | 4 (≈ 2.06 µg/mL) | 4 (≈ 2.06 µg/mL) | 16 (≈ 8.25 µg/mL) | 16 (≈ 8.25 µg/mL) | 0.9421 |
| O=C(N[C@@H](Cc1ccccc1)C(=O)Oc1ccc(Cl)cc1C(=O)Nc1ccc(Cl)c(Cl)c1)OCc1ccccc1 | 4 (≈ 2.39 µg/mL) | 4 (≈ 2.39 µg/mL) | 8 (≈ 4.78 µg/mL) | 8 (≈ 4.78 µg/mL) | 8 (≈ 4.78 µg/mL) | 8 (≈ 4.78 µg/mL) | 2 (≈ 1.2 µg/mL) | 2 (≈ 1.2 µg/mL) | 16 (≈ 9.57 µg/mL) | 32 (≈ 19.1 µg/mL) | 1.3056 |
| O=C(CNC(=O)OCc1ccccc1)Oc1ccc(Cl)cc1C(=O)Nc1cccc(Cl)c1 | 16 (≈ 7.57 µg/mL) | 16 (≈ 7.57 µg/mL) | 8 (≈ 3.79 µg/mL) | 16 (≈ 7.57 µg/mL) | 16 (≈ 7.57 µg/mL) | 16 (≈ 7.57 µg/mL) | 8 (≈ 3.79 µg/mL) | 4 (≈ 1.89 µg/mL) | 16 (≈ 7.57 µg/mL) | 32 (≈ 15.1 µg/mL) | 0.6119 |
| C[C@@H](NC(=O)OCc1ccccc1)C(=O)Oc1ccc(Cl)cc1C(=O)Nc1ccc(Cl)cc1 | 16 (≈ 7.8 µg/mL) | 8 (≈ 3.9 µg/mL) | 8 (≈ 3.9 µg/mL) | 16 (≈ 7.8 µg/mL) | 16 (≈ 7.8 µg/mL) | 8 (≈ 3.9 µg/mL) | 4 (≈ 1.95 µg/mL) | 4 (≈ 1.95 µg/mL) | 16 (≈ 7.8 µg/mL) | 16 (≈ 7.8 µg/mL) | 0.7294 |
| O=C(N[C@@H](Cc1ccccc1)C(=O)Oc1ccc(Cl)cc1C(=O)Nc1cccc(Cl)c1)OCc1ccccc1 | 32 (≈ 18 µg/mL) | 32 (≈ 18 µg/mL) | 32 (≈ 18 µg/mL) | 32 (≈ 18 µg/mL) | 32 (≈ 18 µg/mL) | 32 (≈ 18 µg/mL) | 16 (≈ 9.01 µg/mL) | 16 (≈ 9.01 µg/mL) | 32 (≈ 18 µg/mL) | 62.5 (≈ 35.2 µg/mL) | 1.0465 |
| CC(C)[C@H](NC(=O)OCc1ccccc1)C(=O)Oc1ccc(Cl)cc1C(=O)Nc1ccc(Cl)cc1 | 16 (≈ 8.25 µg/mL) | 8 (≈ 4.12 µg/mL) | 8 (≈ 4.12 µg/mL) | 16 (≈ 8.25 µg/mL) | 16 (≈ 8.25 µg/mL) | 8 (≈ 4.12 µg/mL) | 4 (≈ 2.06 µg/mL) | 4 (≈ 2.06 µg/mL) | 16 (≈ 8.25 µg/mL) | 16 (≈ 8.25 µg/mL) | 0.9417 |
| O=C(N[C@H](Cc1ccccc1)C(=O)Oc1ccc(Cl)cc1C(=O)Nc1ccc(Cl)c(Cl)c1)OCc1ccccc1 | 4 (≈ 2.39 µg/mL) | 4 (≈ 2.39 µg/mL) | 8 (≈ 4.78 µg/mL) | 8 (≈ 4.78 µg/mL) | 8 (≈ 4.78 µg/mL) | 8 (≈ 4.78 µg/mL) | 2 (≈ 1.2 µg/mL) | 2 (≈ 1.2 µg/mL) | 16 (≈ 9.57 µg/mL) | 32 (≈ 19.1 µg/mL) | 1.303 |
| CC(C)[C@H](NC(=O)OCc1ccccc1)C(=O)Oc1cc(Cl)ccc1C(=O)Nc1ccc(Cl)cc1 | 8 (≈ 4.12 µg/mL) | 4 (≈ 2.06 µg/mL) | 4 (≈ 2.06 µg/mL) | 8 (≈ 4.12 µg/mL) | 16 (≈ 8.25 µg/mL) | 8 (≈ 4.12 µg/mL) | 8 (≈ 4.12 µg/mL) | 4 (≈ 2.06 µg/mL) | 16 (≈ 8.25 µg/mL) | 16 (≈ 8.25 µg/mL) | 0.8804 |
| O=C(CNC(=O)OCc1ccccc1)Oc1ccc(Cl)cc1C(=O)Nc1ccc(Cl)c(Cl)c1 | 8 (≈ 4.06 µg/mL) | 8 (≈ 4.06 µg/mL) | 8 (≈ 4.06 µg/mL) | 16 (≈ 8.12 µg/mL) | 8 (≈ 4.06 µg/mL) | 8 (≈ 4.06 µg/mL) | 2 (≈ 1.02 µg/mL) | 1 (≈ 0.508 µg/mL) | 16 (≈ 8.12 µg/mL) | 32 (≈ 16.2 µg/mL) | 0.8639 |
| NNC(=O)c1ccncc1 [ISONIAZID] | > 250 | > 250 | 4 (≈ 0.549 µg/mL) | > 250 | 8 (≈ 1.1 µg/mL) | 8 (≈ 1.1 µg/mL) | 0.5 (≈ 0.0686 µg/mL) | 0.5 (≈ 0.0686 µg/mL) | > 250 | > 250 |  |
